Experimental findings from ChEMBL document CHEMBL1142735, “Discovery of a new series of centrally active tricyclic isoxazoles combining serotonin (5-HT) reuptake inhibition with alpha2-adrenoceptor blocking activity” (J Med Chem, 2005) are described below.

Assay [1] deals with T1, Alpha-2C adrenergic receptor (Homo sapiens, UniProt P18825).
T1 sequence (P18825 whole entry): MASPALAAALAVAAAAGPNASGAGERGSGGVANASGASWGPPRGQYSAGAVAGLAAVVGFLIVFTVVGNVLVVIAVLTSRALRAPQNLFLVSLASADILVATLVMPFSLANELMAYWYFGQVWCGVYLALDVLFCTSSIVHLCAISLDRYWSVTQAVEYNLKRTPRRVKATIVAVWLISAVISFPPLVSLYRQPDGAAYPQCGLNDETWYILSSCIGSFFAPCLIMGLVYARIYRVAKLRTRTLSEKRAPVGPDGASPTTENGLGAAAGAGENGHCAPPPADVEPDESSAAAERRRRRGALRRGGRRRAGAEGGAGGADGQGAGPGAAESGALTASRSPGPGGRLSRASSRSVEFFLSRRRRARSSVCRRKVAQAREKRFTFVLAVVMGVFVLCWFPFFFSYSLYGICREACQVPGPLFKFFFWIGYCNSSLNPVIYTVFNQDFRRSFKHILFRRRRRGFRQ
Nature of the assay: Binding affinity for alpha-2C adrenergic receptor. A digest of the protocol: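 Human alpha2C receptor stably expressed in CHO cell membranes (5-10 µg protein) in 25 mM glycylglycine, pH 7.6. Competition against [3H]rauwolscine (1 nM), 30 min at 25 °C. Nonspecific binding defined with spiroxatrine (1 µM). Rapid filtration over GF/B, washed with ice-cold 50 mM Tris-HCl pH 8.0, scintillation counting. Sigmoidal curves fitted; Ki by Cheng-Prusoff.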

For assay [2], the target named is Rattus norvegicus. Nature of the assay: Effective dose concentration for antagonism ofpCA-Induced excitation was determined by subcutaneous administration. The format is functional, organism-based. The essentials:
(§1)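 Male Wistar rats (200-250 g), fasted overnight, given test compound or solvent sc before challenge. Loss of righting induced by medetomidine 0.10 mg/kg iv; reversal means no loss of righting. Excitation induced by pCA 5 mg/10 mL/kg sc and scored 0-3 over 15 min starting 45 min after pCA; inhibition means score <2.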

The target of assay [3] is Sodium-dependent serotonin transporter (Homo sapiens, UniProt P31645). Nature of the assay: Binding affinity for serotonin transporter. A digest of the protocol: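 Human platelet membranes (50 µg protein) in 50 mM Tris-HCl pH 7.4 with 120 mM NaCl and 5 mM KCl. Competition against [3H]paroxetine (0.5 nM), 60 min at 25 °C. Nonspecific binding defined with imipramine (1 µM). Filtration over 0.1% PEI-presoaked GF/B, washed with incubation buffer. Sigmoidal fit of specific binding; Ki via Cheng-Prusoff.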

Assay [4] addresses Rattus norvegicus. Nature of the assay: Effective dose concentration for reversal of medetomidine-Induced loss of righting was determined by subcutaneous administration. The format is functional, organism-based. A digest of the protocol: as §1
Assay [5] addresses T2, 5-hydroxytryptamine receptor 2C (Homo sapiens, UniProt P28335).
T2 sequence (P28335 whole entry): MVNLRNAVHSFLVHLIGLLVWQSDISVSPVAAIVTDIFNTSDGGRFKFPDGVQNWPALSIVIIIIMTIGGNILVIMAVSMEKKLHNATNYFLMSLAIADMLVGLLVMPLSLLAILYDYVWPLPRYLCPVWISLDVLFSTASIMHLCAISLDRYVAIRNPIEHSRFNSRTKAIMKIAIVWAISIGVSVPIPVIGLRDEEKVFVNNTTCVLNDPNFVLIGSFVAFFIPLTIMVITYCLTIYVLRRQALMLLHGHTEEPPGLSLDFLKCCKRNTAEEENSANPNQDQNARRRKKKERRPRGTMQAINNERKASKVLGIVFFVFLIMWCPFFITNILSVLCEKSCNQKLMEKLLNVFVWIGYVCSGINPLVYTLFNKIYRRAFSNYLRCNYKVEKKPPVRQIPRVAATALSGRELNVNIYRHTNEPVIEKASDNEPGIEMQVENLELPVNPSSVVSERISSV
Nature of the assay: Inhibition of [3H]- mesulergine binding to 5-hydroxytryptamine 2C receptor. A digest of the protocol:
(§2)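 Radioligand competition binding on membranes from cell lines carrying the human target, incubated with the labelled ligand under optimized conditions. Separation by filtration, except α1A and D3, which used scintillation proximity assay.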

The target of assay [6] is Sodium-dependent dopamine transporter (Rattus norvegicus, UniProt P23977). Nature of the assay: Inhibition of [3H]WIN-35428 binding to Dopamine transporter of rat striatum. The format is tissue-based. The essentials: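 Competition binding using rat striatum membranes incubated with the radioligand under optimized conditions, separated by filtration.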
For assay [7], the target named is Norepinephrine transporter (Rattus norvegicus, UniProt Q9WTR4). Nature of the assay: Inhibition of [3H]-nisoxetine binding to Norepinephrine transporter from rat cortex. The essentials: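 Radioligand competition on rat cortex membranes, incubated under optimized conditions. Stopped by rapid filtration. Ki by Cheng-Prusoff.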
The target in assay [8] is Histamine H1 receptor (Homo sapiens, UniProt P35367). Nature of the assay: Inhibition of [3H]pyrilamine binding to Histamine H1 receptor. A digest of the protocol: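 Radioligand competition on membranes from a cell line transfected with the human target, incubated under optimized conditions. Stopped by rapid filtration. Ki by Cheng-Prusoff.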
Assay [9] addresses 5-hydroxytryptamine receptor 2A (Homo sapiens, UniProt P28223). Nature of the assay: Inhibition of [125I]- R91150 binding to 5-hydroxytryptamine 2A receptor. The essentials: as §2
For assay [10], the target named is D(2) dopamine receptor (Homo sapiens, UniProt P14416). Nature of the assay: Inhibition of [3H]spiperone binding to Dopamine receptor D2. A digest of the protocol:
as §2

Assay [11] deals with T3, D(4) dopamine receptor (Homo sapiens, UniProt P21917).
T3 sequence (P21917 whole entry): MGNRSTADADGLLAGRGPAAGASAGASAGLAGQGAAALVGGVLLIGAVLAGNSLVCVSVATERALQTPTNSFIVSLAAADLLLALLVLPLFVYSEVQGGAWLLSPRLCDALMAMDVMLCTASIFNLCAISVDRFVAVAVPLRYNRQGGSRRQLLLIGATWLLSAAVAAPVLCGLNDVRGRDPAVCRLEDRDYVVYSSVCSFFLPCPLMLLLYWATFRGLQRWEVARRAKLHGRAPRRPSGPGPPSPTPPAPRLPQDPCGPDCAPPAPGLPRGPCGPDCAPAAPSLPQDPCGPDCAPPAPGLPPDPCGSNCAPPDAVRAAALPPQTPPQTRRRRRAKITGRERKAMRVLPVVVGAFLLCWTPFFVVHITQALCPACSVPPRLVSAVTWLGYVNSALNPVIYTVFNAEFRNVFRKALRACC
Nature of the assay: Inhibition of [3H]spiperone binding to Dopamine receptor D4. The essentials:
as §2

Assay [12] addresses T4, Adrenergic receptor alpha-1 (Homo sapiens, UniProt P35348+P25100+P35368).
T4 sequence (P35348 whole entry): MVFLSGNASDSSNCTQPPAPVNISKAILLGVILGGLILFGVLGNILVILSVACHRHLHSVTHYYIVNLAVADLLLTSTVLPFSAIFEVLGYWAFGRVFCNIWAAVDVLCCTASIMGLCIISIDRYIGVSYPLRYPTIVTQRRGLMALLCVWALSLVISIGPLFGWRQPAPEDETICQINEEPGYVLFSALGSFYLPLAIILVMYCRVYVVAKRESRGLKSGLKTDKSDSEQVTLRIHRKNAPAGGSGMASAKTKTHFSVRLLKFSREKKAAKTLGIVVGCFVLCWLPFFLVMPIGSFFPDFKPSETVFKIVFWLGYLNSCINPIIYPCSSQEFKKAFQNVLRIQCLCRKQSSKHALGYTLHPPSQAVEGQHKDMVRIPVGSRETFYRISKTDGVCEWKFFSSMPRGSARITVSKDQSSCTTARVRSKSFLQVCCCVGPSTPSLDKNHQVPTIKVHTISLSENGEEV
T4 sequence (P25100 whole entry): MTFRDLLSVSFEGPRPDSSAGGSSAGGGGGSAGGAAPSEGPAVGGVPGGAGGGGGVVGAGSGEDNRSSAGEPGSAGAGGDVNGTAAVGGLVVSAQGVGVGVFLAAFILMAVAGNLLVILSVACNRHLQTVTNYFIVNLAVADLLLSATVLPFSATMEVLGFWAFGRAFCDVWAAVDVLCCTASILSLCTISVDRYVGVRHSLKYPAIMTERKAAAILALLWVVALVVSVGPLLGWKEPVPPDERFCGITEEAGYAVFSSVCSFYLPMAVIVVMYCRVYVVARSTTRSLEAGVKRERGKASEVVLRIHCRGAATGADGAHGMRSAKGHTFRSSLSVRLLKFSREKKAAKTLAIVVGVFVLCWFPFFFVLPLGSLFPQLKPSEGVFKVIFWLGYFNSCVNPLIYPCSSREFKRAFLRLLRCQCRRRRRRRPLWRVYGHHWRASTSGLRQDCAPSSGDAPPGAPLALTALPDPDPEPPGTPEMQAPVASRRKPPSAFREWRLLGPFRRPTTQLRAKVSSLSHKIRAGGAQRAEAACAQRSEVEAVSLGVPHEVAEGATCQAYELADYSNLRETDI
T4 sequence (P35368 whole entry): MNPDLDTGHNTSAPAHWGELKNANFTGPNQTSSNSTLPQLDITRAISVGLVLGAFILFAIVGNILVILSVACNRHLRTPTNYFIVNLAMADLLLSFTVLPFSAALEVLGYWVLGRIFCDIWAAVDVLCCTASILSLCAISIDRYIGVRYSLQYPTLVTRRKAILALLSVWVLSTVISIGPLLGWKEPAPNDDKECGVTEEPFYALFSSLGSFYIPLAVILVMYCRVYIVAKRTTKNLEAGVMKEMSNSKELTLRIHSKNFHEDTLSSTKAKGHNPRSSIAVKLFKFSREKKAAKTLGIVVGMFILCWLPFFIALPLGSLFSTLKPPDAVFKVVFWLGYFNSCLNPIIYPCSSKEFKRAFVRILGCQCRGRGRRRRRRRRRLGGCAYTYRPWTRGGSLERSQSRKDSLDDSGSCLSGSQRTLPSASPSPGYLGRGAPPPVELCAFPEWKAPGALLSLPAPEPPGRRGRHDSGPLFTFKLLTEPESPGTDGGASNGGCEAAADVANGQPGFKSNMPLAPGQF
Nature of the assay: Inhibition of [3H]- prazosin binding to alpha-1 adrenergic receptor. The format is protein assay. The essentials:
as §2

Assay [13] concerns the target T5, 5-hydroxytryptamine receptor 1A (Homo sapiens, UniProt P08908).
T5 sequence (P08908 whole entry): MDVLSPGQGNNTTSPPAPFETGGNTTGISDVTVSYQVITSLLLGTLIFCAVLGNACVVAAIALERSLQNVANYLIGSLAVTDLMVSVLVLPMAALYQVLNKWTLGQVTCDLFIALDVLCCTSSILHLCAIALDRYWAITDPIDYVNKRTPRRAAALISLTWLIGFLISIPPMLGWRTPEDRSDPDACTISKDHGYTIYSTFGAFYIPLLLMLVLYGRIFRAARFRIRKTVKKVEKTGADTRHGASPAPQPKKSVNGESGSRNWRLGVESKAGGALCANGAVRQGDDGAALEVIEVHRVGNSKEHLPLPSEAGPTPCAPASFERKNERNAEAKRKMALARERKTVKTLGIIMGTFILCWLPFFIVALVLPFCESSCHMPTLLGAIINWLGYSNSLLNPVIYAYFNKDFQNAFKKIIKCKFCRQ
Nature of the assay: Inhibition of [3H]8-OH-DPAT binding to 5-hydroxytryptamine 1A receptor. A digest of the protocol: as §2

The subject of assay [14] is Rattus norvegicus. Nature of the assay: Effective dose for antagonism ofpCA-Induced excitation was determined by oral administration. In kind it is functional. The essentials:
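Oral pretreatment of overnight-fasted male Wistar rats (200-250 g), then medetomidine 0.10 mg/kg iv (reversal means no loss of righting) or pCA 5 mg/kg sc (excitation scored 0-3 over 15 min from 45 min after pCA; inhibition means score <2). Doses taken from a geometric series.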

For assay [15], the target named is 5-hydroxytryptamine receptor 7 (Homo sapiens, UniProt P34969). Nature of the assay: Inhibition of [3H]5-HT binding to 5-hydroxytryptamine 7 receptor. A digest of the protocol:
as §2

Sodium-dependent dopamine transporter, sequence (P23977 whole entry): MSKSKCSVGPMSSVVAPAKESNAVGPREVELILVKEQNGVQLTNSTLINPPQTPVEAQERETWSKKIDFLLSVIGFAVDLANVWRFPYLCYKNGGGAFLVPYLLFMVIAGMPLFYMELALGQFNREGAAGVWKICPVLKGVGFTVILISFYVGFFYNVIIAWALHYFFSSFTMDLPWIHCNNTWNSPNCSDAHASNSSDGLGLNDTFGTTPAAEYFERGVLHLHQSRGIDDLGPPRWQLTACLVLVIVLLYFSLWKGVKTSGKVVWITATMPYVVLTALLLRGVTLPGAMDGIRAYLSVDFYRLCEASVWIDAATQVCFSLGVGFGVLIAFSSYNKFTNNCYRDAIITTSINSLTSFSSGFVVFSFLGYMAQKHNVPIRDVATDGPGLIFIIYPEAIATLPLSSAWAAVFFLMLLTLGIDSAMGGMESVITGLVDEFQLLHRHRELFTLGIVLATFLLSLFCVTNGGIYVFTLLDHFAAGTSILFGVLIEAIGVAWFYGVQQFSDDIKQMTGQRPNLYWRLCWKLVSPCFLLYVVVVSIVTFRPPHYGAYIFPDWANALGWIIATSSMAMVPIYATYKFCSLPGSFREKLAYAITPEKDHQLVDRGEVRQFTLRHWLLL
Histamine H1 receptor, sequence (P35367 whole entry): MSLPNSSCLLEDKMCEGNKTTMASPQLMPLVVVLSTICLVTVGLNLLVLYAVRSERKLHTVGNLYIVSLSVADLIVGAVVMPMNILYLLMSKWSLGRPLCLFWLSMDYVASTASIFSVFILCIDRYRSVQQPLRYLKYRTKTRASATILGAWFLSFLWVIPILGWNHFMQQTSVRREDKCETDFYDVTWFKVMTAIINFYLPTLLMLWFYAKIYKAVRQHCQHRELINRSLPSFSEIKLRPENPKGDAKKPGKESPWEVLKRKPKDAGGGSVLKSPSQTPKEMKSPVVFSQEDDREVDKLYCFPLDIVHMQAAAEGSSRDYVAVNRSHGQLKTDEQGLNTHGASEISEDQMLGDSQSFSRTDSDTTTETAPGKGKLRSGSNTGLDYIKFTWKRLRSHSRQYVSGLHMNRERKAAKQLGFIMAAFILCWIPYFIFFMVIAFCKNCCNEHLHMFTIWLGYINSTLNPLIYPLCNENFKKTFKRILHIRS
5-hydroxytryptamine receptor 2A, sequence (P28223 whole entry): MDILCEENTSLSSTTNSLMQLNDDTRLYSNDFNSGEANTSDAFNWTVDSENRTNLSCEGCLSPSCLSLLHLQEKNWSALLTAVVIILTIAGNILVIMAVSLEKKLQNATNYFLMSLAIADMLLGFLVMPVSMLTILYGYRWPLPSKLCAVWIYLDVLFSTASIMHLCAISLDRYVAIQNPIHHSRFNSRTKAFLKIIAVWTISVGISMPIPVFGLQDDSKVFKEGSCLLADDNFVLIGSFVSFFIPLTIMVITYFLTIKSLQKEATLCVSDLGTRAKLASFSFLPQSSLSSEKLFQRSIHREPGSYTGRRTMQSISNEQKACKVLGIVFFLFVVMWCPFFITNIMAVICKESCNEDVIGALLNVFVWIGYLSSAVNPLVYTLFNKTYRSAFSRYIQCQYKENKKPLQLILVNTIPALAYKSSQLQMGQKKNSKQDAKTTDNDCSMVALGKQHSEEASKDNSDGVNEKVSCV
Norepinephrine transporter, sequence (Q9WTR4 whole entry): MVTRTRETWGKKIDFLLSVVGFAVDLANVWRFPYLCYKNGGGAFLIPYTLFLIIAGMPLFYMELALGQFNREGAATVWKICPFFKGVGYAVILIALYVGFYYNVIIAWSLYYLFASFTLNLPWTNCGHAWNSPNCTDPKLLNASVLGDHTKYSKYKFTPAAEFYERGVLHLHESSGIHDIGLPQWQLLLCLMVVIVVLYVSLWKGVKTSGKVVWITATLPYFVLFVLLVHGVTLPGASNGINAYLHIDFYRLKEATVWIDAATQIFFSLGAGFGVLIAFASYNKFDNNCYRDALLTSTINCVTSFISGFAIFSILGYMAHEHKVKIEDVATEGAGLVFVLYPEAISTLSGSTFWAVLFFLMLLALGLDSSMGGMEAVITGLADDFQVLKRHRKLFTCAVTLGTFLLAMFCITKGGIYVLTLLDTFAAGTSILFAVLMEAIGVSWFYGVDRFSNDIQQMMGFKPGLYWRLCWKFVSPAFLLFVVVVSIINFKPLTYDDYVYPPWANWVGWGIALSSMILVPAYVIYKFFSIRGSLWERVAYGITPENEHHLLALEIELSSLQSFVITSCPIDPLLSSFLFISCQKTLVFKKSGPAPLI
D(2) dopamine receptor, sequence (P14416 whole entry): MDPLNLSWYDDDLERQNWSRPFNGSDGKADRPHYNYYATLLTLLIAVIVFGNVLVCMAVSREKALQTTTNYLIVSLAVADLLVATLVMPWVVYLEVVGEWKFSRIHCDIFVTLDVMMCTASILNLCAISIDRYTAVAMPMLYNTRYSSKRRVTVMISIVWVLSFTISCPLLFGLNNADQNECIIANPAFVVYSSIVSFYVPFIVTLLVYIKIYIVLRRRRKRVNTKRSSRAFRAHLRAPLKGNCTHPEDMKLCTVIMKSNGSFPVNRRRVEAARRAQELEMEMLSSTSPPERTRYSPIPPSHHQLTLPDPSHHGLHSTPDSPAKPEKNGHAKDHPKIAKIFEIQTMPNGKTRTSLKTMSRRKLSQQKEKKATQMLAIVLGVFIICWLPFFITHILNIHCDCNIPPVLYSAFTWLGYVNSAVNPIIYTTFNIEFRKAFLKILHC
Sodium-dependent serotonin transporter, sequence (P31645 whole entry): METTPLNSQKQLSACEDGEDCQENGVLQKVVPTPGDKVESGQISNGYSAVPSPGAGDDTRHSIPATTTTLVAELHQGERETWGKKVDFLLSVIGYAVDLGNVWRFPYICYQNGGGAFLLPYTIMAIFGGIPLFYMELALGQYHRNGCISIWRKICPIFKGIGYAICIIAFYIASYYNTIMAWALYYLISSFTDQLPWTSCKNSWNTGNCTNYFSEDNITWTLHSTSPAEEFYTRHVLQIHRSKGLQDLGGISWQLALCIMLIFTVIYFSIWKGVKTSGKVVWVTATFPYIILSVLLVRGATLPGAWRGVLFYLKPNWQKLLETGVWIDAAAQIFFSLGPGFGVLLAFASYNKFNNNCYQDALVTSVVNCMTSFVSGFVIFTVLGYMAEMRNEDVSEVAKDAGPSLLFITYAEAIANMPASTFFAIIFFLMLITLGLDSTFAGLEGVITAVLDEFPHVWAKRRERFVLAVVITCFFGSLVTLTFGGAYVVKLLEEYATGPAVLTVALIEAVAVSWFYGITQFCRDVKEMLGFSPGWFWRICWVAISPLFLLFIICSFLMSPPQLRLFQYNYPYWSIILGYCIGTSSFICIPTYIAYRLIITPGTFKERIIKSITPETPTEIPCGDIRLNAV
5-hydroxytryptamine receptor 7, sequence (P34969 whole entry): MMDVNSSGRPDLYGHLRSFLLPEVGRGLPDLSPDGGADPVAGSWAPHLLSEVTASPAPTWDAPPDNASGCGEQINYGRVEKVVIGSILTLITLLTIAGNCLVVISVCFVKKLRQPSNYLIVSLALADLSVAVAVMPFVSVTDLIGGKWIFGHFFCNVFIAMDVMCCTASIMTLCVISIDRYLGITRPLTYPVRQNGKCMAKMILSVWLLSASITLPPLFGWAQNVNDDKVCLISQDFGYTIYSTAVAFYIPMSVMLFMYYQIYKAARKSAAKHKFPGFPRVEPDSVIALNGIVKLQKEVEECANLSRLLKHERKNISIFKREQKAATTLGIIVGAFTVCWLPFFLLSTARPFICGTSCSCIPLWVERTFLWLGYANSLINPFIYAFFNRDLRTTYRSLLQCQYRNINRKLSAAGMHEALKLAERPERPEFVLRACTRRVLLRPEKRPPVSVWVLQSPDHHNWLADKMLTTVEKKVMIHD

The term Ki denotes a dissociation constant, usually derived from enzyme kinetics or from competition with a known ligand. Lower therefore signals tighter binding. Usually ED50 stands for the dose that gives a 50% effect, or the effect in half of the subjects. With `COc1cc2c(cc1OC)C1=NO[C@@H](CN3CCN(C/C=C(\C)c4ccccc4)CC3)[C@@H]1CN2`, the Ki in [1] is 0.0036 µM; in assay [3], 0.015 µM. Also, the ED50 in assay [2] amounted to 7.9 mg/kg; in assay [4], 2.5 mg/kg.
In the case of `COc1cccc2c1CCC[C@H]2CN(C)CCc1ccc2ccoc2c1`, the Ki in assay [5], in assay [6], in [7], in [8], in [9] and in assay [10] was over 1 µM each time. The Ki was 0.234 µM in [11], over 1 µM in assay [12] and over 1 µM in assay [13]. In assay [14], this molecule gave an ED50 of over 10 mg/kg.
Consider `Fc1ccc2c(c1)CC(CC1CN=CN1)C2` (stereo not drawn), for which the Ki in [5] is over 1 µM; in assay [6], over 1 µM; in assay [7] it was 0.365 µM; in assay [8], over 1 µM; in assay [9] it was over 1 µM; in [10] it was over 1 µM. For the same molecule, the Ki is over 1 µM in assay [12], 0.77 µM in assay [13] and over 1 µM in [15].
